Experimental data: ChEMBL document CHEMBL4433210, “Synthesis and Evaluation of Bifunctional Aminothiazoles as Antiretrovirals Targeting the HIV-1 Nucleocapsid Protein” (ACS Med Chem Lett, 2019)
Calls of active or inactive are those of the source.

Legend:
[1] = system: Human immunodeficiency virus 1; assay: Antiviral activity against wild type HIV1 NL4-3 infected in human TZM-bl cells assessed as reduction in viral replication after 48 hrs by bright Glo-luciferase reporter gene assay based BiCycle assay; type: functional, organism-based; conditions: Human immunodeficiency virus 1, NL4-3, TZM-bl
Summary of the method: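 BiCycle format: MT-2 cells infected with wild-type NL4-3 in the presence of compound dilutions. Virus produced in this first round was then quantified by infecting TZM-bl cells. IC50 was derived from the dose-response data.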

[2] = Inhibition of synthesized Nucleocapsid protein (11 to 55 residues) assessed as reduction in NC-induced cTAR DNA destabilization pre-treated with cTAR and Nucleocapsid (11-55) for 15 mins followed by compound addition at 10 uM by spectroflurometry relative to control
Summary of the method: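 NC chaperone inhibition assay: fluorescence monitoring of NC-induced destabilization of cTAR DNA labelled with Alexa488 at the 5′ end and Dabcyl quencher at the 3′ end. Compound is tested at 10 μM.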

[3] = Cytotoxicity against human PBMC cells assessed as reduction in cell viability after 7 days by MTS assay; type: cell-based; conditions: read-out: TD50
Summary of the method: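 Cytotoxicity in peripheral blood mononuclear cells by MTS assay, giving TD50. Only compounds that met the BiCycle IC50 ≤ 5 μM criterion and were positive in the NC inhibition assay were tested.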

[4] = Selectivity index, ratio of TD50 for cytotoxicity aginst human PBMC cells to IC50 for antiviral activity against wild type HIV1 NL4-3 infected in human TZM-bl cells assessed as reduction in viral replication after 48 hrs by bright Glo-luciferase reporter gene assay based BiCycle assay; type: toxicity, cell-based; conditions: read-out: Selectivity Index
Summary of the method: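 SI calculated as TD50 from the PBMC MTS assay divided by IC50 from the BiCycle antiviral assay (MT-2 infection followed by TZM-bl read-out).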

[5] = system: Human immunodeficiency virus 1; assay: (§1) Antiviral activity against HIV1 11808 harboring protease L10F/K20T/V32I/L33F/I54V/G73S/I84V/L89V/L90M mutant infected in human TZM-bl cells infected with supernatants from virus-infected human MT2 cells treated with compound for 72 hrs assessed as reduction in viral replication after 48 hrs by bright Glo-luciferase reporter gene assay; type: functional, organism-based; conditions: Human immunodeficiency virus 1, 11808
Summary of the method: (§2)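 BiCycle assay: MT-2 cells infected with a drug-resistant HIV-1 strain in the presence of compound dilutions. Virus produced in this first round is then measured by infecting TZM-bl cells. The readout is IC50.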

[6] = system: Human immunodeficiency virus 1; assay: as §1, with “12465” for “11808”, “M46I/I54V/Q58E/T74P/V82L/L90M” for “L10F/K20T/V32I/L33F/I54V/G73S/I84V/L89V/L90M”; type: functional, organism-based; conditions: Human immunodeficiency virus 1, 12465; summary of the method: as §2
[7] = system: Human immunodeficiency virus 1; assay: as §1, with “7400” for “11808”, “nucleoside reverse transcriptase M41L/D67N/M184V/L210W/T215Y” for “protease L10F/K20T/V32I/L33F/I54V/G73S/I84V/L89V/L90M”; type: functional, organism-based; conditions: Human immunodeficiency virus 1, 7400; summary of the method: as §2
[8] = system: Human immunodeficiency virus 1; assay: as §1, with “7401” for “11808”, “nucleoside reverse transcriptase M41L/E44D/D67N/T69D/M184V/L210W/T215Y” for “protease L10F/K20T/V32I/L33F/I54V/G73S/I84V/L89V/L90M”; type: functional, organism-based; conditions: Human immunodeficiency virus 1, 7401; summary of the method: as §2
[9] = system: Human immunodeficiency virus 1; assay: as §1, with “12231” for “11808”, “non-nucleoside reverse transcriptase 103N/179F/181C” for “protease L10F/K20T/V32I/L33F/I54V/G73S/I84V/L89V/L90M”; type: functional, organism-based; conditions: Human immunodeficiency virus 1, 12231; summary of the method: as §2
[10] = system: Human immunodeficiency virus 1; assay: as §1, with “12229” for “11808”, “non-nucleoside reverse transcriptase L100I/K103N/H221Y” for “protease L10F/K20T/V32I/L33F/I54V/G73S/I84V/L89V/L90M”; type: functional, organism-based; conditions: Human immunodeficiency virus 1, 12229; summary of the method: as §2
[11] = system: Human immunodeficiency virus 1; assay: as §1, with “11845” for “11808”, “integrase 140S/148H double” for “protease L10F/K20T/V32I/L33F/I54V/G73S/I84V/L89V/L90M”; type: functional, organism-based; conditions: Human immunodeficiency virus 1, 11845; summary of the method: as §2
[12] = system: Human immunodeficiency virus 1; assay: Selectivity ratio of IC50 for HIV1 11808 harboring protease L10F/K20T/V32I/L33F/I54V/G73S/I84V/L89V/L90M mutant infected in human MT2 cells to IC50 for HIV1 NL4-3 infected in human MT2 cells; type: functional
Summary of the method: (§3)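 Fold change is the IC50 against the resistant strain divided by the IC50 against the wild-type NL4–3 reference. Both IC50 values come from the BiCycle assay (MT-2 infection, then TZM-bl readout of progeny virus).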

[13] = system: Human immunodeficiency virus 1; assay: Selectivity ratio of IC50 for HIV1 12465 harboring protease M46I/I54V/Q58E/T74P/V82L/L90M mutant infected in human MT2 cells to IC50 for HIV1 NL4-3 infected in human MT2 cells; type: functional; summary of the method: as §3
[14] = system: Human immunodeficiency virus 1; assay: Selectivity ratio of IC50 for HIV1 7400 harboring nucleoside reverse transcriptase M41L/D67N/M184V/L210W/T215Y mutant infected in human MT2 cells to IC50 for HIV1 NL4-3 infected in human MT2 cells; type: functional; summary of the method: as §3
[15] = system: Human immunodeficiency virus 1; assay: Selectivity ratio of IC50 for HIV1 7401 harboring nucleoside reverse transcriptase M41L/E44D/D67N/T69D/M184V/L210W/T215Y mutant infected in human MT2 cells to IC50 for HIV1 NL4-3 infected in human MT2 cells; type: functional; summary of the method: as §3
[16] = system: Human immunodeficiency virus 1; assay: Selectivity ratio of IC50 for HIV1 12231 harboring non-nucleoside reverse transcriptase 103N/179F/181C mutant infected in human MT2 cells to IC50 for HIV1 NL4-3 infected in human MT2 cells; type: functional; summary of the method: as §3
[17] = system: Human immunodeficiency virus 1; assay: Selectivity ratio of IC50 for HIV1 12229 harboring non-nucleoside reverse transcriptase L100I/K103N/H221Y mutant infected in human MT2 cells to IC50 for HIV1 NL4-3 infected in human MT2 cells; type: functional; summary of the method: as §3
[18] = system: Human immunodeficiency virus 1; assay: Selectivity ratio of IC50 for HIV1 11845 harboring integrase 140S/148H double mutant mutant infected in human MT2 cells to IC50 for HIV1 NL4-3 infected in human MT2 cells; type: functional; summary of the method: as §3
[19] = system: Human immunodeficiency virus 1; assay: Antiviral activity against wild-type HIV1 NL4-3 infected infected in human MT2 cells assessed as reduction in HIV1 integrated DNA at 5 uM and measured after 30 hrs post infection by Alu-LTR PCR protocol based method; type: functional, organism-based
Summary of the method: (§4)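 MT-2 cells were infected with NL4-3 at MOI 0.1 and incubated with test or reference agents at 20, 5 or 1 μM. Real-time PCR measured integrated HIV-1 DNA and intracellular and extracellular genomic HIV-1 RNA at 30 h post-infection. Levels are expressed as a percentage of the no-drug control culture.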

[20] = system: Human immunodeficiency virus 1; assay: Antiviral activity against wild-type HIV1 NL4-3 infected infected in human MT2 cells assessed as reduction in HIV1 intracellular genomic RNA level at 5 uM and measured after 30 hrs post infection by TaqMan probe based RT-PCR analysis; type: functional, organism-based; summary of the method: as §4
[21] = system: Human immunodeficiency virus 1; assay: Antiviral activity against wild-type HIV1 NL4-3 infected infected in human MT2 cells assessed as reduction in HIV1 extracellular genomic RNA level at 5 uM and measured after 30 hrs post infection by TaqMan probe based RT-PCR analysis; type: functional, organism-based; summary of the method: as §4
[22] = system: Human immunodeficiency virus 1; assay: Antiviral activity against wild-type HIV1 NL4-3 infected infected in human MT2 cells assessed as reduction in extracellular RNA at 5 uM and measured after 30 hrs post infection by Alu-LTR PCR protocol based method; type: functional, organism-based; summary of the method: as §4
[23] = system: Human immunodeficiency virus 1; assay: Antiviral activity against wild-type HIV1 NL4-3 infected in human TZM-bl cells treated with compound assessed as reduction in viral replication after 48 hrs by bright Glo-luciferase reporter gene assay based monocycle assay; conditions: Human immunodeficiency virus 1, NL4-3
[24] = system: Human immunodeficiency virus 1; assay: Antiviral activity against wild-type HIV1 NL4-3 infected in human TZM-bl cells infected with supernatants from virus-infected human HeLa P4.R5MAGI cells treated with compound for 72 hrs assessed as reduction in viral replication after 48 hrs by bright Glo-luciferase reporter gene assay; type: functional, organism-based; conditions: Human immunodeficiency virus 1, NL4-3
[25] = system: Human immunodeficiency virus 1; assay: Antiviral activity against wild-type HIV1 NL4-3 infected infected in human MT2 cells assessed as reduction in HIV1 integrated DNA at 20 uM and measured after 30 hrs post infection by Alu-LTR PCR protocol based method; type: functional, organism-based; summary of the method: as §4
[26] = system: Human immunodeficiency virus 1; assay: Antiviral activity against wild-type HIV1 NL4-3 infected infected in human MT2 cells assessed as reduction in HIV1 intracellular genomic RNA level at 20 uM and measured after 30 hrs post infection by TaqMan probe based RT-PCR analysis; type: functional, organism-based; summary of the method: as §4
[27] = system: Human immunodeficiency virus 1; assay: Antiviral activity against wild-type HIV1 NL4-3 infected infected in human MT2 cells assessed as reduction in HIV1 extracellular genomic RNA level at 20 uM and measured after 30 hrs post infection by TaqMan probe based RT-PCR analysis; type: functional, organism-based; summary of the method: as §4
[28] = system: Human immunodeficiency virus 1; assay: Antiviral activity against wild-type HIV1 NL4-3 infected infected in human MT2 cells assessed as reduction in intracellular RNA at 20 uM and measured after 30 hrs post infection by Alu-LTR PCR protocol based method; type: functional, organism-based; summary of the method: as §4
[29] = system: Human immunodeficiency virus 1; assay: Antiviral activity against wild-type HIV1 NL4-3 infected infected in human MT2 cells assessed as reduction in extracellular RNA at 20 uM and measured after 30 hrs post infection by Alu-LTR PCR protocol based method; type: functional, organism-based; summary of the method: as §4
[30] = system: Human immunodeficiency virus 1; assay: Antiviral activity against wild-type HIV1 NL4-3 infected infected in human MT2 cells assessed as reduction in intracellular RNA at 1 uM and measured after 30 hrs post infection by Alu-LTR PCR protocol based method; type: functional, organism-based; summary of the method: as §4
[31] = system: Human immunodeficiency virus 1; assay: Antiviral activity against wild-type HIV1 NL4-3 infected infected in human MT2 cells assessed as reduction in extracellular RNA at 1 uM and measured after 30 hrs post infection by Alu-LTR PCR protocol based method; type: functional, organism-based; summary of the method: as §4

| Compound | IC50 [1] | inhibition [2] | CC50 at 168 h [3] | selectivity ratio at 48 h [4] | IC50 [5] | IC50 [6] | IC50 [7] | IC50 [8] | IC50 [9] | IC50 [10] | IC50 [11] | Ratio IC50 [12] | Ratio IC50 [13] | Ratio IC50 [14] | Ratio IC50 [15] | Ratio IC50 [16] | Ratio IC50 [17] | Ratio IC50 [18] | IC50 [23] | further results |
| --- | --- | --- | --- | --- | --- | --- | --- | --- | --- | --- | --- | --- | --- | --- | --- | --- | --- | --- | --- | --- |
| Nc1nc(CCOC(=O)c2ccc(COc3ccccc3-c3csc(N)n3)cc2)cs1.O=C(O)C(F)(F)F.O=C(O)C(F)(F)F | 300 nM | 18% | 16000 nM | 53 | 1100 nM | 400 nM | 100 nM | 500 nM | 700 nM | 300 nM | 700 nM | 3.6 | 1.2 | 0.4 | 1.5 | 2.2 | 1 | 2.3 | 1200 nM | Activity [19]: inactive; Activity [20]: Active; Activity [21]: Active; Activity [22]: Active |
| Nc1nc(-c2ccccc2OCc2ccc(C(=O)O)cc2)cs1 |  | 6% |  |  |  |  |  |  |  |  |  |  |  |  |  |  |  |  |  | IC50 [24]: 95000 nM |
| Nc1nc(-c2ccc(OCc3cccc(C(=O)NCCNC(=O)c4ccc(COc5ccc(Cl)cc5-c5csc(N)n5)cc4)c3)cc2)cs1.O=C(O)C(F)(F)F.O=C(O)C(F)(F)F | 800 nM | 20% | > 50000 nM | > 63 | 600 nM | 1600 nM | 700 nM | 1400 nM | 6000 nM | 1000 nM | 2200 nM | 0.7 | 2 | 0.9 | 1.8 | 7.5 | 1.2 | 2.7 | > 50000 nM | Activity [25]: inactive; Activity [26]: inactive; Activity [27]: inactive; Activity [28]: inactive; Activity [29]: Active |
| CC(C)CN(C[C@@H](O)[C@H](Cc1ccccc1)NC(=O)O[C@H]1CO[C@H]2OCC[C@H]21)S(=O)(=O)c1ccc(N)cc1 |  |  |  |  |  |  |  |  |  |  |  |  |  |  |  |  |  |  |  | Activity [30]: inactive; Activity [31]: Active |
